Data set [1] addresses T1, Epidermal growth factor receptor (Homo sapiens, UniProt P00533). As to the kind of experiment: Inhibition of EGF-stimulated wild type EGFR in human A431 cells assessed as decrease in ERK phosphorylation at 3 to 300 nM preincubated for 4 hrs followed by EGF stimulation measured after 10 mins by Western blot analysis. The note with it: a431, 10 min, 0.3 µM. For orientation: Immunoblotting shows a protein as a band on a membrane.

Data set [2] concerns the target T1, Epidermal growth factor receptor. In words: Inhibition of N-terminal 6His/TEV protease cleavage site-tagged wild type human EGFR using poly (Glu,Tyr) 4:1 as substrate after 1 hr by ELISA. Background: An ELISA detects its analyte on a solid surface through an enzyme-linked reagent.
The next data set relates to A-431. As to the kind of experiment: Antiproliferative activity against human A431 cells harboring wild type EGFR after 72 hrs by SRB assay. In kind it is cell-based. The note with it: A-431, 72 h. Summed up: (§1)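 Cells were cultured in RPMI 1640 with 10% FBS and 1% penicillin-streptomycin at 37 °C in 5% CO2, and their EGFR gene was sequenced before use. They were exposed to a range of compound concentrations for 72 h, and growth was read by sulforhodamine B staining. IC50 came from non-linear regression with a sigmoidal dose-response model.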
A general note: Sulforhodamine B stains cellular protein and so reports cell mass.

Data set [3] concerns the target T1, Epidermal growth factor receptor. As to the kind of experiment: Inhibition of EGF-stimulated wild type EGFR phosphorylation in human A431 cells at 3 to 300 nM preincubated for 4 hrs followed by EGF stimulation measured after 10 mins by Western blot analysis. The note with it: a431, 10 min, 0.3 µM.
In data set [4] the target is Epidermal growth factor receptor (Homo sapiens, UniProt P00533, L858R/T790M). As to the kind of experiment: Inhibition of N-terminal 6His/TEV protease cleavage site-tagged human EGFR L858R/T790M double mutant (696 to 1022 residues) using poly (Glu,Tyr) 4:1 as substrate after 1 hr by ELISA.
For the next data set, the system named is NCI-H1975. As to the kind of experiment: Antiproliferative activity against human NCI-H1975 cells harboring EGFR L858R/T790M double mutant after 72 hrs by SRB assay. As to conditions: NCI-H1975, 72 h; call rule not given here. The format is functional, cell-based. Summed up:
as §1

Data on 1 compound can be found in ChEMBL document CHEMBL4000215, “A structure-guided optimization of pyrido[2,3-d]pyrimidin-7-ones as selective inhibitors of EGFRL858R/T790M mutant with improved pharmacokinetic properties” (Eur J Med Chem, 2017).

pIC50: −log10 of the molar value.

T1 sequence (P00533 whole entry): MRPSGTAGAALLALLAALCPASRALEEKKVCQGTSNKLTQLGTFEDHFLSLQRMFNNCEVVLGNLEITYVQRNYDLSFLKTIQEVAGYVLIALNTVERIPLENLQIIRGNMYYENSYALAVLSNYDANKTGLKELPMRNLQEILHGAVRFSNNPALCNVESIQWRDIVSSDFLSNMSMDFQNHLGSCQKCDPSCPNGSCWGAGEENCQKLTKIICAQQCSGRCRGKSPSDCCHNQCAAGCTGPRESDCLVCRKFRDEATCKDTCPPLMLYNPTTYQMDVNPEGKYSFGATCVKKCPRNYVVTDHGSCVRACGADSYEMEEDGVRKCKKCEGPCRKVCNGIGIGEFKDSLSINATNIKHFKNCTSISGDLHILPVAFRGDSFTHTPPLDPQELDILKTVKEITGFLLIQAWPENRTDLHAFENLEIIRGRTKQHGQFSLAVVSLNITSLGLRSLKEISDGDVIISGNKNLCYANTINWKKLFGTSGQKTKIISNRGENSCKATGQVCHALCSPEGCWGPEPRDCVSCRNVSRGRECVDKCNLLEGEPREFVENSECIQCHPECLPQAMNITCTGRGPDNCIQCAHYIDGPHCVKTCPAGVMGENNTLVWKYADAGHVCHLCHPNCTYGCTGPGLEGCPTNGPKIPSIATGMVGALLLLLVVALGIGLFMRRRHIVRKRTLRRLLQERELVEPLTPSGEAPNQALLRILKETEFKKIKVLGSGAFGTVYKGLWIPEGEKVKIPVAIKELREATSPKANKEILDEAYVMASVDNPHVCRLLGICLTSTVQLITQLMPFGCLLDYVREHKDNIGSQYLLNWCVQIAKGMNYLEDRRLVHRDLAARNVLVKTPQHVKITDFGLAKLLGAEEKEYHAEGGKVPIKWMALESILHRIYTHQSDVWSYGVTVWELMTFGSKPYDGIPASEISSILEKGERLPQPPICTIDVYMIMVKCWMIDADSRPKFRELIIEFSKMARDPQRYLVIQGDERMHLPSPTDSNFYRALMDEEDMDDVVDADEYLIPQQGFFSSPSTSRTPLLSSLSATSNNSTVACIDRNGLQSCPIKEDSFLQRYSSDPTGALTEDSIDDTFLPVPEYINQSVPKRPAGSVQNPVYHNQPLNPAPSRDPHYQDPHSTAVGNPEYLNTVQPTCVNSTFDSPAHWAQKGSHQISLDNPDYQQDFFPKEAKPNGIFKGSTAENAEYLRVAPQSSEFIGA
Sequence of Epidermal growth factor receptor (Homo sapiens, UniProt P00533, L858R/T790M) (P00533 25-1210 T790M/L858R limits assumed): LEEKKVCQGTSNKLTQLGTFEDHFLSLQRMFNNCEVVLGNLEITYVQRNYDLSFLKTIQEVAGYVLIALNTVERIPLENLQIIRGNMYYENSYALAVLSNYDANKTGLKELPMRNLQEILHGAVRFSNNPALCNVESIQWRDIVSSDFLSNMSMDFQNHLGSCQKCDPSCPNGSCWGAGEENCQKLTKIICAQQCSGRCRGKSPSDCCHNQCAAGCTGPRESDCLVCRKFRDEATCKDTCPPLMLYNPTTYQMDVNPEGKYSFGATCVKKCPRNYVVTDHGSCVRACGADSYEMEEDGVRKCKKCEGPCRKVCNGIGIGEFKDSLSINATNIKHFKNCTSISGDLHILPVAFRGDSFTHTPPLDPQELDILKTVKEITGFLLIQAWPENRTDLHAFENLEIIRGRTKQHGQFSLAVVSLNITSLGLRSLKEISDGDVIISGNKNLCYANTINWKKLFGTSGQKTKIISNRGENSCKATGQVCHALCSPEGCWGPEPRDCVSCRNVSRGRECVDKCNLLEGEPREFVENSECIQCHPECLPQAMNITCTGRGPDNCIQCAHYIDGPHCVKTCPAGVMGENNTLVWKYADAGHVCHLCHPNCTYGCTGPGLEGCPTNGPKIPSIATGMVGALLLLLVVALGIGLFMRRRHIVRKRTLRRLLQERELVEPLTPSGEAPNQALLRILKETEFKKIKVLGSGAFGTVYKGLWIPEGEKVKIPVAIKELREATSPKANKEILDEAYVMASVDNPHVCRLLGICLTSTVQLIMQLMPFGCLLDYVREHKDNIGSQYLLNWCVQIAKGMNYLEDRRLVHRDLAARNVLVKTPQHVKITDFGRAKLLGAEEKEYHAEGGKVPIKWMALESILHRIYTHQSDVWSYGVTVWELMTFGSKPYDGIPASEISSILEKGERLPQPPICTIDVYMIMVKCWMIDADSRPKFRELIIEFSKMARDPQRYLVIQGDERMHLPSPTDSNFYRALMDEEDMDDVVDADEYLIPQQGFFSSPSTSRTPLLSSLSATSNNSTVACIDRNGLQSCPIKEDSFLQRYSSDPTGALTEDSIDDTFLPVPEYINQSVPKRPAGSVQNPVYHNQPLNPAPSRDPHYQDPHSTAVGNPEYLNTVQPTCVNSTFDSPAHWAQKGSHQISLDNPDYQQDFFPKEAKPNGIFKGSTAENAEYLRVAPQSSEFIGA

Usually pIC50 stands for −log10 of the IC50, conventionally taken in molar units. Read a low pIC50 as a large IC50. As to `C=CC(=O)Nc1cc(-n2c(=O)cc(C)c3cnc(Nc4ccc(N5CCN(C)CC5)cc4OC)nc32)cc(C(F)(F)F)c1`, the “inhibition (INH)” value in data set [1] and in data set [3] was “Not Active” throughout. The pIC50 in data set [2] is 6.74; in the data set on A-431 it was 5.86; in data set [4] it was 8.70; in the data set on NCI-H1975 it was 7.40.
